From publication PMC4592802 (Journal of immunology (Baltimore, Md. : 1950), 2015)

Tests used:
[1] = test system: 3.L2 TCR on T cells; experiment: Thermal fluctuation assay; type: binding, mouse; details: T cells treated with anti-CD4 GK1.5; zero force
How it was run: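 Cells were pretreated 30min at 4°C with 20μg/ml anti-CD4 GK1.5, and the antibody was kept in the chamber during measurement. A biomembrane force probe bead bearing subsaturating biotinylated pMHC-II contacted the T cell. Bond lifetime ran from reduction to resumption of bead thermal fluctuations. koff was taken from the negative slope of ln(events with lifetime > t_b) versus t_b.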

[2] = test system: 3.L2 TCR on CD8^+ 3.L2 T cells; experiment: BFP force-clamp bond lifetime assay, CD8+ 3.L2 T cells; type: binding, mouse; details: for Bond type under force / Bond lifetime versus force: force-clamp, 5-40 pN, CD8+ 3.L2 T cells; for Bond type under force: >300 lifetime events per ligand; for Force at maximum ratio of bond lifetime of Hb to that of the peptide: ratio bond lifetime Hb/peptide vs force (Fig. 6B)
How it was run: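 Biomembrane force probe force-clamp used beads carrying streptavidin-maleimide and subsaturating biotinylated pMHC-II. Each bond was loaded to a preset force and held constant until it dissociated. pMHC density was adjusted to keep adhesion frequency <20%, for […] single bonds. >300 lifetimes per ligand were taken over 5-40pN, in 5-7 bins. The Hb/peptide lifetime ratio was calculated from the force versus lifetime data.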

[3] = test system: 3.L2 TCR on CD4^+ 3.L2 T cells; experiment: Micropipette adhesion frequency assay, CD4+ 3.L2 T cells; type: binding, mouse; details: T cells treated with anti-CD4 GK1.5, 20 μg/ml
How it was run: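 T cells were incubated 30min at 4°C with 20μg/ml anti-CD4 GK1.5, then tested with the same antibody present. Micropipette contacts were made with pMHC-coated RBCs, and adhesion frequency counted from 50 contacts per cell pair over a range of contact times. A least-squares fit to the probabilistic kinetic equation, using measured TCR and pMHC densities, gave AcKa and koff. On-rate = AcKa × koff.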

[4] = test system: 3.L2 TCR T-cell response; details: relative activity of well-characterized ligands; ref [6], [36]; cited from earlier work
[5] = molecular target: CD4 (mouse (endogenous in 3.L2 transgenic mouse T cells)) (UniProt P06332); experiment: micropipette adhesion frequency assay
[6] = test system: 3.L2 TCR; details: 3D SPR; ref [6]; cited from earlier work
[7] = test system: CD4 on 3.L2 T cells; experiment: Adhesion frequency assay for direct CD4 binding; design: species or system mouse; details: MCC:I-E^k at >4,000 molecules/μm^2; contact 5s; n≥3 cell pairs, 50 contacts each
How it was run: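 3.L2 T cells, negatively selected from 6–8-week mouse spleens, were brought by micropipette into repeated 5-s contacts with human RBCs. The RBCs were biotinylated, streptavidin-linked and coated with noncognate MCC:I-E^k at >4,000 molecules/μm². Site densities came from PE-antibody flow cytometry against standard beads. Adhesion was scored from RBC membrane deflection on retraction, with frequency taken from 50 contacts per cell pair.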

UniProt P06332, sequence (P06332 27-457): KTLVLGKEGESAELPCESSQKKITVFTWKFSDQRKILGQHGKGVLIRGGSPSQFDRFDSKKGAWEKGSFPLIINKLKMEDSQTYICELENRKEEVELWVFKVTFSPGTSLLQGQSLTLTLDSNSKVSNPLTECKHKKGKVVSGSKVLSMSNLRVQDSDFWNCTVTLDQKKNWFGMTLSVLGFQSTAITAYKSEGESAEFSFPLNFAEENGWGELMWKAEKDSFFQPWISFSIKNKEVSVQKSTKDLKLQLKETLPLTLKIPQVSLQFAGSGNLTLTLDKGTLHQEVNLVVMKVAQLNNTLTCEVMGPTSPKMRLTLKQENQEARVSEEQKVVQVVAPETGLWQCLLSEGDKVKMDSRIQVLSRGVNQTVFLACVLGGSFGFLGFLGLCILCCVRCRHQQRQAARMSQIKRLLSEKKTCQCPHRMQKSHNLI

Substance	Bond type under force [2]	Classification of Ligand [4]	Bond lifetime versus force [2]	Force at maximum ratio of bond lifetime of Hb to that of the peptide [2]	also measured
GKKVITAFNEGLK [Hb]	catch-slip bonds	Agonist	–	–	2D off-rate, koff (thermal fluctuation assay)*, with CD4 blocking [1]: 1.41 ± 0.17 s⁻¹; Effective 2D on-rate, Ackon, with CD4 blocking ([3]; calculated as AcKa × koff): 3.16 ± 0.42 × 10^−4 μm^4s^−1; 2D off-rate, koff (adhesion frequency assay)**, with CD4 blocking ([3]; zero force): 1.89 ± 0.31 s⁻¹
moth cytochrome c (MCC) peptide 88-103 bound to I-E^k (peptide-MHC)	–	–	–	–	adhesion frequency [5]: < 5%
GKKVITAFTEGLK [T72]	catch-slip bonds	Weak agonist	–	–	–
GKKVITAFAEGLK [A72]	slip-only bonds	Weak antagonist	decreases monotonically with increasing force	10-15 pN	Detectability by SPR (earlier work) [6]: not previously detectable using SPR
ANERADLIAYLKQATK [MCC]	–	–	–	–	Adhesion frequency Pa, noncognate pMHC-II, very high site density [7]: < 5%
GKKVITAFIEGLK [I72]	slip-only bonds	Antagonist	decreases monotonically with increasing force	10-15 pN	–
